An excerpt weighted towards active compounds, which were near 4% of everything screened.
Exocytosis inh = LAMP-1 surface exposure blockers, TALL-104 cells – cell-based, flow cytometry, MLPCN library, primary screen; TALL-104 LAMP-1 surface exposure; cells stimulated with thapsigargin and PMA; inhibition, % at 10 µM; 360,000 tested, 0.66% active; AID 651702, 2012;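 active = inhibition above about 55%, limit read from the data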
CHOP UPR activ = activators of apoptotic CHOP UPR arm, primary screen, cell-based, CHO-CHOP luciferase reporter, luminescence, uHTS; UPR activation; percent of tunicamycin response over DMSO baseline; 330,000 tested, 0.34% active; activation, % at 10 µM;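 active = at 10 µM dose, activation of 40% or more, normalized to positive control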;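 also: 100% = tunicamycin at 10 µg/mL and 0% = DMSO alone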
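Test system: CHO-CHOP cells, stable luciferase reporter of PERK-eIF2a-CHOP signalling | Quantity: 500 CHO-CHOP cells per well | Buffer or medium: F12 plus 10% serum | Compound dosing: 10 µM single point, 0.5% DMSO | Schedule: 6 h compound treatment, 37 °C | Signal: Luciferase luminescence | Control set: Tunicamycin high control, DMSO low control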
ABHD5 PLIN5 PPI = ABHD5-PLIN5 interaction inhibitors, primary screen, cell lysate, split luciferase complementation, luminescence. Split G. princeps luciferase complementation, 4 h. inhibition, % at 4 µM. Perilipin-5 (Homo sapiens) + 1-acylglycerol-3-phosphate O-acyltransferase ABHD5 (Homo …. 360,000 tested, 0.78% active;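 active = inhibition above the mean inhibition across every tested compound plus 3 SD, cut at about 22% in these data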;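 also: 0% = DMSO only wells and the 100% control is not disclosed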
Mdm2 MdmX PPI = inhibitors of human Mdm2-MdmX association, primary screen, cell-based, luminescence, split luciferase, SaOS-2, uHTS; Protein Mdm4 (Homo sapiens) + E3 ubiquitin-protein ligase Mdm2 (Homo sapiens), …; SaOS-2 split-luciferase Mdm2/MdmX complementation; inhibition, % at 8 µM; 330,000 tested, 3% active; AID 485346, 2010;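 active = inhibition of at least 50% at 8 µM in the primary screen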
UPR XBP1 act = activators of adaptive XBP1 UPR arm, primary screen, cell-based, CHO-XBP1 luciferase reporter, luminescence, uHTS | IRE1-XBP1 UPR activation; percent of tunicamycin response, DMSO as zero | activation, % at 20 µM | 330,000 tested, 0.33% active | AID 463104, 2010;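 active = versus positive control, 20 µM dose yields 30% or more activation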;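 also: 100% = tunicamycin at 10 µg/mL and 0% = DMSO only wells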
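assay system = CHO-XBP1 luciferase reporter cells | amount = 1000 cells/well | buffer or medium = F12 plus 10% FBS | compound dosing = single point, 20 µM final compound, 1% DMSO | incubation = 16-18 h cell attachment at 37 °C, then 6 h compound exposure | detection = Steady-Glo luminescence read | controls = tunicamycin 10 µg/mL and vehicle-only wells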
ABHD5-PLIN5 conf = ABHD5-PLIN5 interaction inhibitors, confirmation, biochemical, luminescence | shares compounds with ABHD5 PLIN5 PPI | inhibition, % at 4 µM | 2,200 tested, 67% active; in the data active = inhibition above about 23%;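 also: 0% = DMSO vehicle wells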
HNF4 split-luc = HNF4 dimerization inhibitors, counter-screen for ABHD5-PLIN5 interaction inhibitor project, biochemical, split-luciferase complementation, luminescence. inhibition, % at 4 µM. shares compounds with ABHD5 PLIN5 PPI. AID 651674, 2012. 2,200 tested, 77% active;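 active = mean inhibition across replicate wells exceeding the computed hit threshold, cut at about 13% in these data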;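 also: light from luciferase halves that rejoin when HNF4 fusion proteins dimerize; 0% = DMSO only wells and the 100% control is not given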
Target sequence (P41235 whole entry, looked up, the tested form may be a part): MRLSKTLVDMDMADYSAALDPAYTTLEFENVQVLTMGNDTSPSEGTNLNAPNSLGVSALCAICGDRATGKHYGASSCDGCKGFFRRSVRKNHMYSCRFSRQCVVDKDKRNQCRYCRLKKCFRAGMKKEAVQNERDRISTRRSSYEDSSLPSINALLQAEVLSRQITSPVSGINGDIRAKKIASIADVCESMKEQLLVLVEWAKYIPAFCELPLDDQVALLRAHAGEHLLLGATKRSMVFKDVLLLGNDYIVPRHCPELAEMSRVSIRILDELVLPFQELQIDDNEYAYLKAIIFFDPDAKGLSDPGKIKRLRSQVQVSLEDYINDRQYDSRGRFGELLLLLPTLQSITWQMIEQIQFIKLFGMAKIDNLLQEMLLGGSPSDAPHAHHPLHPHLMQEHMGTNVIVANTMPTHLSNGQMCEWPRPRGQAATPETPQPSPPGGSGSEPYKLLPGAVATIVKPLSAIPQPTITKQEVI
* marks the source's active call; other numbers are inactive results; . = no result shown.

SMILES	Exocytosis inh	CHOP UPR activ	ABHD5 PLIN5 PPI	Mdm2 MdmX PPI	UPR XBP1 act	ABHD5-PLIN5 conf	HNF4 split-luc
Clc1ccc(Cl)c(OCCCCNCc2ccccc2)c1	9	-1	27*	30	4	5	1
O=[N+]([O-])c1c(Nc2ccccc2O)ccc2nonc12	0	0	2	5	-4	.	.
CC(=O)N=c1c(C#N)cc2c(=O)n3cccc(C)c3nc2n1Cc1ccco1	-1	5	49*	4	-3	13	14*
C=C1C(=O)[C@]23C[C@H]1CCC2[C@@]1(C)C(C[C@@H]3O)[C@](C)(C(=O)OC)CC[C@@H]1O (some centres not stated)	18	.	39*	.	.	67*	108*
COc1ccc(-c2[nH]n(-c3ccc([N+](=O)[O-])cc3)c(=O)c2C=NCc2ccncc2)cc1	4	2	3	30	2	.	.
O=C(Nc1nc2ccccc2[nH]1)NC1CCCCC1	-25	2	102*	-130	-5	4	3
N#Cc1c(NC(=O)CSc2ncnc3c2cnn3-c2ccccc2Cl)sc2c1CCCC2	-2	2	1	25	-1	.	.
COCc1ccc(C(=O)Nc2cccc(S(=O)(=O)N(C)c3ccccc3)c2)cc1	-8	0	3	7	-2	.	.
CCCCn1nnnc1C1(C)CCC(=O)N1CCCn1ccnc1 (configuration not stated)	-4	.	59*	.	.	47*	46*
Clc1ccc(-c2nnc3n2CCCCC3)cc1	0	-2	-3	-13	0	.	.
COc1ccc(C=C(C(=O)c2ccccc2)C(=O)c2ccccc2)cc1	16	.	60*	.	.	61*	56*
Cc1cccn2c(=O)c3cc(C(=O)NCc4ccco4)c(=N)n(C(C)C)c3nc12	1	2	27*	-28	-2	6	18*
Cc1cc(NC(=O)Nc2ccc(F)cc2F)n(C)n1	12	0	44*	-22	3	-4	4
CCOC(=O)c1c(C(F)(F)F)cc(-c2ccc(F)cc2)nc1C	0	1	1	2	1	.	.
COc1ccc(C(=O)NCCNC(=O)c2cnccn2)cc1OC	-9	0	3	6	-2	.	.
CCCC(C(=O)NC1CCCC1)N(CCN(CC)CC)C(=O)c1snc(C(N)=O)c1N (configuration not stated)	6	1	4	4	-7	.	.
CCN(CC)c1ccc(C(=C2C=CC(=[N+](CC)CC)C=C2)c2ccc(N(CC)CC)cc2)cc1	0	.	64*	.	.	58*	58*
c1ccc2c(c1)ccc1ccccc12	-2	2	-3	7	1	.	.
COc1ccc(C(=O)Nc2ccc(Cl)c(S(=O)(=O)N3CCOCC3)c2)cc1	2	0	1	17	-4	.	.
CCOC(=O)c1c(-c2ccccc2)oc2ccc(O)c(CN3CCOCC3)c12	4	-1	-1	35	-2	.	.
C#CCOCCOCCOCCNc1nc(N2CCN(C(=O)CCCCCCCCCCNC(=O)[C@@H](CCC(=O)O)n3cc(CCCCCN)nn3)CC2)nc(N2CCN(C(=O)CCCCCCCCCCNC(=O)[C@H](CO)n3cc(CCCCCN)nn3)CC2)n1	3	0	36*	-3	-3	9	2
O=c1cc(CSc2nnc3ccccn23)c2c(ccc3ccccc32)o1	2	0	9	8	-2	.	.
CNC(=O)/C(C#N)=C/c1ccc(-c2nc3ccccc3s2)o1	-3	6	35*	-84	3	6	4
CCn1nc(C)c(CNC(=O)Nc2ccc3c(c2)OCO3)c1C	1	3	1	-27	0	.	.
O=C(O)c1ccc(/C=C/C(=O)c2ccc3c(c2)OCCCO3)cc1	-9	4	49*	-33	-5	48*	43*
O=[N+]([O-])c1ccc(/C=N/Nc2ccc3ccccc3c2)o1	-4	-2	28*	2	0	31*	17*
